From ChEMBL document CHEMBL3124806, “Imidazopyridine-fused [1,3]-diazepinones: synthesis and antiproliferative activity” (Eur J Med Chem, 2014)

What was measured:
Type in all cases: functional
SN12C = assay: Cytotoxicity against human SN12C cells assessed as cell growth at 10 uM after 48 hrs by SRB assay relative to untreated control; settings: read-out: Activity
Method in brief: (§1)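 NCI-60 single-dose screen. Compounds were added to the cultures at 10 μM and incubated for 48 h. The end point was sulforhodamine B protein staining read spectrophotometrically. Growth is reported as percent of untreated control cells.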

MDA-MB-231 = assay: Cytotoxicity against human MDA-MB-231 cells assessed as cell growth at 10 uM after 48 hrs by SRB assay relative to untreated control; settings: MDA-MB-231, 48 h, read-out: Activity
Method in brief: (§2)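 NCI-60 one-dose screen: each agent added at 10 µM, cultures incubated 48 h. Endpoint by sulforhodamine B protein-binding dye read spectrophotometrically; growth expressed as percent of untreated control cells.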

[1] = Cytotoxicity against human NCI-ADR-RES cells assessed as cell growth at 10 uM after 48 hrs by SRB assay relative to untreated control; settings: read-out: Activity; method in brief: as §2
SNB-75 = assay: Cytotoxicity against human SNB75 cells assessed as cell growth at 10 uM after 48 hrs by SRB assay relative to untreated control; settings: SNB-75, 48 h, read-out: Activity; method in brief: as §1
[2] = Cytotoxicity against human OVCAR4 cells assessed as cell growth at 10 uM after 48 hrs by SRB assay relative to untreated control; settings: OVCAR-4, 48 h, read-out: Activity; method in brief: as §2
KM12 = assay: Cytotoxicity against human KM12 cells assessed as cell growth at 10 uM after 48 hrs by SRB assay relative to untreated control; settings: KM12, 48 h, read-out: Activity
Method in brief: (§3)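 NCI-60 panel screen at a single concentration of 10 μM with 48 h incubation. Cell density measured by sulforhodamine B protein-binding dye and read spectrophotometrically. Growth expressed as percent of untreated control cells.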

SK-MEL-2 = assay: Cytotoxicity against human SK-MEL-2 cells assessed as cell growth at 10 uM after 48 hrs by SRB assay relative to untreated control; settings: SK-MEL-2, 48 h, read-out: Activity; method in brief: as §2
DU-145 = assay: Cytotoxicity against human DU145 cells assessed as cell growth at 10 uM after 48 hrs by SRB assay relative to untreated control; settings: DU-145, 48 h, read-out: Activity; method in brief: as §3
A549 = assay: Cytotoxicity against human A549 cells assessed as cell growth at 10 uM after 48 hrs by SRB assay relative to untreated control; settings: A549, 48 h, read-out: Activity; method in brief: as §3
RXF 393 = assay: Cytotoxicity against human RXF393 cells assessed as cell growth at 10 uM after 48 hrs by SRB assay relative to untreated control; settings: RXF 393, 48 h, read-out: Activity; method in brief: as §2
SK-MEL-28 = assay: Cytotoxicity against human SK-MEL-28 cells assessed as cell growth at 10 uM after 48 hrs by SRB assay relative to untreated control; settings: SK-MEL-28, 48 h, read-out: Activity; method in brief: as §1
[3] = Cytotoxicity against human Hs578T cells assessed as cell growth at 10 uM after 48 hrs by SRB assay relative to untreated control; settings: Hs-578T, read-out: Activity; method in brief: as §3
NCI-H23 = assay: Cytotoxicity against human NCI-H23 cells assessed as cell growth at 10 uM after 48 hrs by SRB assay relative to untreated control; settings: NCI-H23, 48 h, read-out: Activity; method in brief: as §2
SR = assay: Cytotoxicity against human SR cells assessed as cell growth at 10 uM after 48 hrs by SRB assay relative to untreated control; settings: read-out: Activity; method in brief: as §1
[4] = Cytotoxicity against human OVCAR5 cells assessed as cell growth at 10 uM after 48 hrs by SRB assay relative to untreated control; settings: OVCAR-5, 48 h, read-out: Activity; method in brief: as §2
NCI-H522 = assay: Cytotoxicity against human NCI-H522 cells assessed as cell growth at 10 uM after 48 hrs by SRB assay relative to untreated control; settings: NCI-H522, 48 h, read-out: Activity; method in brief: as §2
MDA-MB-468 = assay: Cytotoxicity against human MDA-MB-468 cells assessed as cell growth at 10 uM after 48 hrs by SRB assay relative to untreated control; settings: MDA-MB-468, 48 h, read-out: Activity; method in brief: as §2
A498 = assay: Cytotoxicity against human A498 cells assessed as cell growth at 10 uM after 48 hrs by SRB assay relative to untreated control; settings: A498, 48 h, read-out: Activity; method in brief: as §3
HOP-62 = assay: Cytotoxicity against human HOP62 cells assessed as cell growth at 10 uM after 48 hrs by SRB assay relative to untreated control; settings: HOP-62, 48 h, read-out: Activity; method in brief: as §3
HCT-116 = assay: Cytotoxicity against human HCT116 cells assessed as cell growth at 10 uM after 48 hrs by SRB assay relative to untreated control; settings: HCT-116, 48 h, read-out: Activity; method in brief: as §3
HL-60(TB) = assay: Cytotoxicity against human HL-60(TB) cells assessed as cell growth at 10 uM after 48 hrs by SRB assay relative to untreated control; settings: HL-60, 48 h, read-out: Activity
Method in brief: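 NCI-60 human tumour cell line panel; a single 10 µM concentration was added to the cultures and incubated 48 h. Endpoint was sulforhodamine B protein-binding dye read spectrophotometrically, with growth reported as percent of untreated control cells.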

SK-MEL-5 = assay: Cytotoxicity against human SK-MEL-5 cells assessed as cell growth at 10 uM after 48 hrs by SRB assay relative to untreated control; settings: SK-MEL-5, 48 h, read-out: Activity; method in brief: as §1
NCI-H460 = assay: Cytotoxicity against human NCI-H460 cells assessed as cell growth at 10 uM after 48 hrs by SRB assay relative to untreated control; settings: NCI-H460, 48 h, read-out: Activity; method in brief: as §2
COLO 205 = assay: Cytotoxicity against human COLO205 cells assessed as cell growth at 10 uM after 48 hrs by SRB assay relative to untreated control; settings: COLO 205, 48 h, read-out: Activity; method in brief: as §3
PC-3 = assay: Cytotoxicity against human PC3 cells assessed as cell growth at 10 uM after 48 hrs by SRB assay relative to untreated control; settings: PC-3, 48 h, read-out: Activity; method in brief: as §2
HCC 2998 = assay: Cytotoxicity against human HCC2998 cells assessed as cell growth at 10 uM after 48 hrs by SRB assay relative to untreated control; settings: HCC 2998, 48 h, read-out: Activity; method in brief: as §3
UACC-62 = assay: Cytotoxicity against human UACC62 cells assessed as cell growth at 10 uM after 48 hrs by SRB assay relative to untreated control; settings: UACC-62, 48 h, read-out: Activity; method in brief: as §1

Row | SMILES | growth at 10 µM (SN12C) [%] | growth at 10 µM (MDA-MB-231) [%] | growth at 10 µM [1] [%] | growth at 10 µM (SNB-75) [%] | growth at 10 µM [2] [%] | growth at 10 µM (KM12) [%] | growth at 10 µM (SK-MEL-2) [%] | growth at 10 µM (DU-145) [%] | growth at 10 µM (A549) [%] | growth at 10 µM (RXF 393) [%] | growth at 10 µM (SK-MEL-28) [%] | growth at 10 µM [3] [%] | growth at 10 µM (NCI-H23) [%] | growth at 10 µM (SR) [%] | growth at 10 µM [4] [%] | growth at 10 µM (NCI-H522) [%] | growth at 10 µM (MDA-MB-468) [%] | growth at 10 µM (A498) [%] | growth at 10 µM (HOP-62) [%] | growth at 10 µM (HCT-116) [%] | further results
1 | O=C1Nc2nc3ccccn3c2C(=O)[C@H](Cc2ccccc2)N1 | 105 | 106 | 98.7 | 79.1 | 111 | 100 | 113 | 104 | 98.6 | 105 | 114 | 102 | 101 | 107 | 95 | 94 | 98.4 | 94 | 97.2 | 92.3 | growth at 10 µM (HL-60(TB)): 116%; growth at 10 µM (SK-MEL-5): 97.2%; growth at 10 µM (NCI-H460): 103%; growth at 10 µM (COLO 205): 126%; growth at 10 µM (PC-3): 95.2%; growth at 10 µM (HCC 2998): 97.5%; growth at 10 µM (UACC-62): 104%
2 | Cc1ccccc1C1=Nc2nc3ccccn3c2C(=O)[C@H](Cc2ccccc2)N1 | 107 | 104 | 95.4 | 70.8 | 98.7 | 108 | 115 | 113 | 91.7 | 105 | 113 | 102 | 95.3 | 122 | 101 | 121 | 104 | 98.2 | 93.4 | 86.9 | growth at 10 µM (HL-60(TB)): 125%; growth at 10 µM (SK-MEL-5): 103%; growth at 10 µM (NCI-H460): 103%; growth at 10 µM (COLO 205): 107%; growth at 10 µM (PC-3): 89.4%; growth at 10 µM (HCC 2998): 99.9%; growth at 10 µM (UACC-62): 103%
3 | O=C1c2c(nc3ccccn23)N=C(c2ccccc2)N2CCC[C@@H]12 | 99.6 | 94.6 | 97.7 | 88.3 | 95.2 | 101 | 114 | 97 | 96.3 | 98.5 | 108 | 96.7 | 97.8 | 118 | 94.2 | 127 | 101 | 89.3 | 99.9 | 97.8 | growth at 10 µM (HL-60(TB)): 129%; growth at 10 µM (SK-MEL-5): 94.7%; growth at 10 µM (NCI-H460): 103%; growth at 10 µM (COLO 205): 99.3%; growth at 10 µM (PC-3): 92.6%; growth at 10 µM (HCC 2998): 94.7%; growth at 10 µM (UACC-62): 107%
4 | O=C1c2c(nc3ccccn23)NC(=O)N2CCC[C@@H]12 | 106 | 118 | 100 | 96.5 | 104 | 105 | 107 | 100 | 98 | 104 | 106 | 94.6 | 98.5 | 126 | 101 | 106 | 93.5 | 88.5 | 97.1 | 89 | growth at 10 µM (SK-MEL-5): 99.5%; growth at 10 µM (NCI-H460): 105%; growth at 10 µM (COLO 205): 123%; growth at 10 µM (PC-3): 93.8%; growth at 10 µM (HCC 2998): 105%; growth at 10 µM (UACC-62): 104%
5 | COc1ccc(C2=Nc3nc4ccccn4c3C(=O)[C@H](Cc3ccccc3)N2)cc1 | 113 | 121 | 89.2 | 77.5 | 112 | 99.9 | 106 | 111 | 109 | 107 | 98.1 | 96.4 | 92 | 105 | 107 | 94.7 | 98.5 | 112 | 88.2 | 88 | growth at 10 µM (SK-MEL-5): 104%; growth at 10 µM (NCI-H460): 104%; growth at 10 µM (COLO 205): 127%; growth at 10 µM (PC-3): 91.8%; growth at 10 µM (HCC 2998): 96.4%; growth at 10 µM (UACC-62): 99.5%
